Reference: ChEMBL document CHEMBL4007449, “Novel multi-substituted benzyl acridone derivatives as survivin inhibitors for hepatocellular carcinoma treatment” (Eur J Med Chem, 2017)
pIC50: −log10 of the molar value.

Key:
HepG2 [1] = assay: Antitumor activity against human HepG2 cells ectopically xenografted in nude mouse assessed as tumor growth inhibition at 3 mg/kg, ip administered once in 2 days measured after 30 days relative to control; type: functional; details: read-out: TGI
In short: (§1)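 HepG2 cells implanted subcutaneously in the flanks of nude mice, randomised into groups of 5: blank, 5-FU (25 mg/kg) and test compound hydrochloride at 0.33 or 3 mg/kg, given i.p. once every 2 days. Tumour volume and body weight recorded every 2 days. Mice euthanised on day 30; tumours, liver and spleen weighed and organ indices calculated; tumour growth inhibition derived.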

Mus musculus [2] = assay: Toxicity in nude mouse ectopically xenografted with human HepG2 cells assessed as liver weight index at 3 mg/kg, ip administered once in 2 days measured after 30 days (reference value: 0.0009 to 0.0187); type: organism-based; details: in vivo, 720 h; in short: as §1
Mus musculus [3] = assay: Toxicity in nude mouse ectopically xenografted with human HepG2 cells assessed as spleen weight index at 0.33 mg/kg, ip administered once in 2 days measured after 30 days (reference value: 0.002 to 0.0106); type: organism-based; details: in vivo, 720 h; in short: as §1
Mus musculus [4] = assay: Toxicity in nude mouse ectopically xenografted with human HepG2 cells assessed as body weight loss at 0.33 to 3 mg/kg, ip administered once in 2 days measured up to 30 days post dose; type: organism-based; details: in vivo; in short: as §1
Mus musculus [5] = assay: Toxicity in ip dosed nude mouse ectopically xenografted with human HepG2 cells assessed as increase in spleen weight administered once in 2 days measured after 30 days; type: organism-based; details: in vivo, 720 h; in short: as §1
Mus musculus [6] = assay: Toxicity in nude mouse ectopically xenografted with human HepG2 cells assessed as effect on normal behavior at 0.33 to 3 mg/kg, ip administered once in 2 days measured up to 30 days post dose; type: organism-based; details: in vivo; in short: as §1
Mus musculus [7] = assay: Toxicity in nude mouse ectopically xenografted with human HepG2 cells assessed as effect on normal growth at 0.33 to 3 mg/kg, ip administered once in 2 days measured up to 30 days post dose; type: organism-based; details: in vivo; in short: as §1
Mus musculus [8] = assay: Toxicity in nude mouse ectopically xenografted with human HepG2 cells assessed as spleen weight at 3 mg/kg, ip administered once in 2 days measured after 30 days (reference value: 0.071 to 0.248 g); type: organism-based; details: in vivo, 720 h; in short: as §1
Mus musculus [9] = assay: Toxicity in nude mouse ectopically xenografted with human HepG2 cells assessed as liver weight at 0.33 mg/kg, ip administered once in 2 days measured after 30 days (reference value: 0.069 to 0.434 g); type: organism-based; details: in vivo, 720 h; in short: as §1
Mus musculus [10] = assay: Toxicity in nude mouse ectopically xenografted with human HepG2 cells assessed as spleen weight at 0.33 mg/kg, ip administered once in 2 days measured after 30 days (reference value: 0.071 to 0.248 g); type: organism-based; details: in vivo, 720 h; in short: as §1
Mus musculus [11] = assay: Toxicity in nude mouse ectopically xenografted with human HepG2 cells assessed as spleen weight index at 3 mg/kg, ip administered once in 2 days measured after 30 days (reference value: 0.002 to 0.0106); type: organism-based; details: in vivo, 720 h; in short: as §1
Mus musculus [12] = assay: Toxicity in nude mouse ectopically xenografted with human HepG2 cells assessed as liver weight index at 0.33 mg/kg, ip administered once in 2 days measured after 30 days (reference value: 0.0009 to 0.0187); type: organism-based; details: in vivo, 720 h; in short: as §1
Mus musculus [13] = assay: Toxicity in nude mouse ectopically xenografted with human HepG2 cells assessed as liver weight at 3 mg/kg, ip administered once in 2 days measured after 30 days (reference value: 0.069 to 0.434 g); type: organism-based; details: in vivo, 720 h; in short: as §1
[14] = Antiproliferative activity against human QGY7701 cells after 48 hrs by MTT assay; type: cell-based; details: QGY7701, 48 h
In short: (§2)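 Cells grown in DMEM with 10% FBS at 37 °C, 5% CO2; seeded at 6 × 10^3 cells/well, allowed to attach 12 h, then exposed to compound at final 50, 25, 10, 1 and 0.1 µM for 48 h. MTT (5 mg/mL) added for 4 h, formazan dissolved in DMSO, absorbance read at 490 nm; IC50 taken from the resulting curve.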

[15] = Selectivity index, ratio of IC50 for human QGY7701 cells to IC50 for human HepG2 cells; type: functional
In short: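 Ratio built from MTT IC50 values: QGY-7701 and HepG2 cells in DMEM/10% FBS, seeded at 6 × 10^3 cells/well, attached 12 h, treated 48 h at final 0.1–50 µM, MTT 4 h, DMSO solubilisation, absorbance at 490 nm.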

HepG2 [16] = assay: Antiproliferative activity against human HepG2 cells after 48 hrs by MTT assay; type: functional, cell-based; details: HepG2, 48 h; in short: as §2
MCF7 = assay: Antiproliferative activity against human MCF7 cells after 48 hrs by MTT assay; type: functional, cell-based; details: MCF7, 48 h; in short: as §2

pIC50 (HepG2 [16])	pIC50 (MCF7)	Compound	inhibition in vivo at 3 mg/kg (HepG2 [1])	Activity index (Mus musculus [2])	Activity index (Mus musculus [3])	Activity (Mus musculus [4])	Activity (Mus musculus [5])	Activity (Mus musculus [6])	Activity (Mus musculus [7])	Activity (Mus musculus [8])	Activity (Mus musculus [9])	Activity (Mus musculus [10])	Activity index (Mus musculus [11])	Activity index (Mus musculus [12])	Activity (Mus musculus [13])	pIC50 [14]	Ratio IC50 [15]
–	–	COc1ccc(CNc2ccc(C(=O)NCCCN(C)C)c3[nH]c4c([N+](=O)[O-])cccc4c(=O)c23)cc1.Cl	54%	0.0025 to 0.0198	0.0016 to 0.0113	Non-Toxic	Dose-dependent effect	Non-Toxic	Non-Toxic	0.084 to 0.344 g	0.04 to 0.441 g	0.044 to 0.231 g	0.0042 to 0.0162	0.0016 to 0.0217	0.032 to 0.421 g	–	–
5.45	5.36	COc1ccc(CNc2ccc(C(=O)NCCCN(C)C)c3[nH]c4c([N+](=O)[O-])cccc4c(=O)c23)cc1	–	–	–	–	–	–	–	–	–	–	–	–	–	4.39	11
